{"data": "Experimental data from different studies", "MAP3K7": "Mitogen-activated protein kinase kinase kinase 7 (MAP3K7, Homo sapiens, UniProt O43318)", "ADRA1A": "Alpha-1A adrenergic receptor (ADRA1A, Homo sapiens, UniProt P35348)", "MAL12": "Alpha-glucosidase MAL12 (MAL12, Saccharomyces cerevisiae S288c, UniProt P53341)"}
{"Compound": "C1=C/COCc2cc(ccc2OCCN2CCCC2)Nc2nccc(n2)-c2cccc(c2)COC/1", "target": "Tyrosine-protein kinase Lyn (LYN, Homo sapiens, UniProt P07948)", "test": "binding", "conditions": "0.1 µM", "endpoint": "remaining binding", "value": "88%"}
{"Compound": "CNC(=O)c1ccccc1Nc1nc(Nc2ccc(CO)nc2)ncc1Cl", "target": "MAP3K7", "test": "enzyme activity, inhibitor", "conditions": "1 µM", "endpoint": "remaining activity", "value": "64.9%"}
{"Compound": "COc1cc2c3c(c1OC)-c1c(OC)ccc(O)c1CC3N(C)CC2 (stereo not drawn)", "target": "ADRA1A", "test": "ligand displacement, radioligand", "conditions": "10 µM", "endpoint": "inhibition", "value": "9%"}
{"Compound": "CC(=O)ON=C1C=CC(=C(C#N)c2ccccc2)C=C1", "target": "Glycogen synthase kinase 3 (Plasmodium falciparum, UniProt O77344)", "test": "enzyme activity, inhibitor, ADP detection", "conditions": "20 µM", "endpoint": "activity vs control", "value": "89%"}
{"Compound": "COc1cc2c3c(c1OC)-c1c(OC)ccc(-c4ccc(C#N)cc4)c1CC3N(C)CC2 (stereo not drawn)", "target": "ADRA1A", "test": "ligand displacement, radioligand", "conditions": "10 µM", "endpoint": "inhibition", "value": "83%"}
{"Compound": "O=C1C[C@@H](c2ccc(O)cc2)Oc2c(Br)c(O)c(Br)c(O)c21", "target": "MAL12", "test": "enzyme activity, inhibitor, absorbance", "conditions": "50 µM", "endpoint": "inhibition", "value": "80.5%"}
{"Compound": "Nc1ncnc2c1ncn2[C@@H]1O[C@H](COP(=O)(O)OP(=O)(O)OP(=O)(O)O)[C@@H](O)[C@H]1O", "target": "Hexokinase HKDC1 (Homo sapiens, UniProt Q2TB90)", "test": "enzyme activity, substrate", "conditions": "pH 8", "endpoint": "Km", "value": "410 µM"}
{"Compound": "O=c1cc(-c2ccc(O)c(O)c2)oc2cc(O)cc(O)c12", "target": "MAL12", "test": "enzyme activity, inhibitor, absorbance", "conditions": "50 µM", "endpoint": "inhibition", "value": "34.4%"}
{"Compound": "C#Cc1cnc(Nc2ccc(CO)nc2)nc1Nc1ccccc1S(C)(=O)=NC#N (stereo not drawn)", "target": "MAP3K7", "test": "enzyme activity, inhibitor", "conditions": "1 µM", "endpoint": "remaining activity", "value": "50.4%"}
{"Compound": "O=C1C[C@@H](c2ccc(O)cc2)Oc2cc(O)cc(O)c21", "target": "MAL12", "test": "enzyme activity, inhibitor, absorbance", "conditions": "50 µM", "endpoint": "inhibition", "value": "26.5%"}
{"Compound": "CNC(=O)c1ccccc1Nc1nc(Nc2ccc(CO)cc2)ncc1Cl", "target": "MAP3K7", "test": "enzyme activity, inhibitor", "conditions": "1 µM", "endpoint": "remaining activity", "value": "42.9%"}
{"Compound": "CCCCC(=O)Nc1ccc(-c2ccc3ncn(CCC)c(=O)c3c2)cn1", "target": "Serine/threonine-protein kinase tousled-like 2 (TLK2, Homo sapiens, UniProt Q86UE8)", "test": "binding, competition with immobilised ligand", "conditions": "0.5 µM", "endpoint": "remaining binding", "value": "87%"}
